Experiments:
[1] = melting temperature; fluorescence melt of hairpins on a sequencing array, two-state fit, raised by 9.35 °C to match UV melts; details: sodium 0.088 M
How it was run: (§1)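 To match UV melts, fitted temperatures were raised by 9.35 °C. These fits were bootstrapped two-state models that gave melting temperature and folding enthalpy, combined by inverse variance over four replicates. The input was normalised Cy3 fluorescence of library hairpins with annealed Cy3 and quencher oligos on a sequenced MiSeq flow cell, imaged in 50 mM Na-HEPES pH 8.0, 25 mM NaCl in 2.5 °C steps up to 60 °C.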

[2] = folding enthalpy; higher = less favourable; fluorescence melt of hairpins on a sequencing array, two-state fit; details: sodium 0.088 M
How it was run: as §1

Sequence	Tm [1] [°C]	folding enthalpy [2] [kcal/mol]
GTTCGCGAAAGCGTAAC ((((((....))).)))	48	-13.8
GTTCGGCCGAAAGGCAAC (((..(((....))))))	31.3	-6.89
GTTCGGCGAAAGCCAAC (((.(((....))))))	42.9	-12.3
GTTCGGCGAAAGCCCAAC (((.(((....))).)))	37.1	-11.2
GTTCGGGGAAACCCGAGC (.(((((....))))).)	53.3	-25.5
GTTCGGGGAAACCTGAAC ((((.((....)).))))	49.9	-38.9
GTTCGGGGAAACCTGAGC (.((.((....)).)).)	32.6	-20.5
GTTCGTCGAAAGACAAC (((.(((....))))))	42.5	-17.2
GTTCGTGGAAACACGGAC ((.((((....)))).))	54.5	-42.5
GTTCGTGGAAACATGAAC ((((.((....)).))))	47.5	-37.7
GTTCTAGGAAACTAGGAC ((.((((....)))).))	39.7	-28.5
GTTCTCCGAAAGGAAAAC (((.(((....))).)))	35.5	-25.2
GTTCTCGAAAGAGGAAC ((((((....))).)))	38.3	-20.8
GTTCTCGAAAGAGTCAAC ((((((....)))..)))	23.2	-10.2
GTTCTCGCGAAAGCGAAC (((..(((....))))))	27.8	-7.5
GTTCTCGGAAACGAGAAC (((((((....)))))))	65.7	-34.5
GTTCTGCCGAAAGGCAAC (((..(((....))))))	25.1	-7.25
GTTCTGGGAAACCAAAAC (((.(((....))).)))	26.5	-12.4
GTTCTGGGAAACCAGAAC (((((((....)))))))	60.5	-42.9
GTTCTGGGAAACCAGGAC ((.((((....)))).))	49.1	-31.8
GTTCTGGGAAACTAGAAC (((((.(....).)))))	42.9	-29.6
GTTCTTACGAAAGTAAAC (((..(((....))))))	21.9	-6.21
GTTCTTGGAAACAAGGAC ((.((((....)))).))	44.6	-23.9

Sequence	Tm [1] [°C]	folding enthalpy [2] [kcal/mol]
GTTGAACGAAAGTTAAC (((.(((....))))))	30	-12.3
GTTGAACGAAAGTTTAAC (((.(((....))).)))	45.3	-31.7
GTTGAAGGAAACTTTAAC (((.(((....))).)))	32.1	-17.7
GTTGACCGAAAGGTAAC (((.(((....))))))	38.1	-16.4
GTTGACGAAAGTCACAAC ((((((....)))..)))	36.2	-9.62
GTTGACGAAAGTCTGAAC ((((((....)))..)))	25.1	-11.5
GTTGACGGAAACATCAAC (((((.(....).)))))	37.2	-31.8
GTTGACGGAAACGTCAGC (.(((((....))))).)	52.5	-22
GTTGAGGGAAACCCCAAC ((((.((....)).))))	43.3	-26.1
GTTGAGTCGAAAGACAAC (((..(((....))))))	31	-14.6
GTTGATCCGAAAGGAAAC (((..(((....))))))	27.6	-20.8
GTTGATCGAAAGATAAC (((.(((....))))))	28.9	-13.3
GTTGATCGAAAGATTAAC (((.(((....))).)))	44.8	-30.6
GTTGATGCGAAAGCAAAC (((..(((....))))))	37.1	-13.8
GTTGATGGAAACATCAAC (((((((....)))))))	57.7	-46.2
GTTGATGGAAACATCAGC (.(((((....))))).)	46.5	-25
GTTGATGGAAACATTAAC (((.(((....))).)))	37.5	-34.1
GTTGCACGAAAGTGAAC (((.(((....))))))	39.2	-14.1
GTTGCAGGAAACTGCGAC ((.((((....)))).))	53.9	-28
GTTGCCACGAAAGTGAAC (((..(((....))))))	30.6	-11.8
GTTGCCGAAAGGCCAAAC ((((((....)))..)))	26.9	-10.3
GTTGCCGAAAGGCGAAAC ((((((....)))..)))	33.2	-9.33
GTTGCCGAAAGGCGCAAC ((((((....)))..)))	31.9	-8.82

Sequence	Tm [1] [°C]	folding enthalpy [2] [kcal/mol]
GTTGCCTCGAAAGAGAAC (((..(((....))))))	25.4	-12.1
GTTGCGACGAAAGTCAAC (((..(((....))))))	33.5	-16.8
GTTGCGCGAAAGCGAAC (((.(((....))))))	45.5	-13.4
GTTGCGCGAAAGCGGAAC (((.(((....))).)))	67.6	-30.9
GTTGCGGGAAACCGTGAC ((..(((....)))..))	45.2	-20.2
GTTGCGGGAAACTGCAGC (.(((.(....).))).)	45	-15.8
GTTGCTGAAAAGCAAC ((((((....))))))	66	-32.8
GTTGCTGCGAAAGCAAAC (((..(((....))))))	37.8	-14.3
GTTGCTGGAAACAGCAGC (.(((((....))))).)	54.5	-26.3
GTTGCTGGAAACAGTAAC (((.(((....))).)))	47	-29
GTTGCTGGAAACGGCAAC (((((.(....).)))))	55.2	-43.6
GTTGGACGAAAGTCAAAC (((.(((....))).)))	50.9	-26.9
GTTGGACGAAAGTCTAAC (((.(((....))).)))	51.4	-26.3
GTTGGAGAAATCCAAC ((((((....))))))	52	-32
GTTGGCCGAAAGGCGAAC (((.(((....))).)))	57.4	-26.6
GTTGGCGAAAGCCGGAAC ((((((....)))..)))	27.8	-7.97
GTTGGCGGAAACGCTAGC (.(.(((....))).).)	34.5	-13.2
GTTGGGGGAAACCCCGAC ((.((((....)))).))	56.6	-24.2
GTTGGGGGAAACCCTAGC (.(.(((....))).).)	24.6	-9.75
GTTGGGGGAAACCTCAAC ((((.((....)).))))	47.8	-32
GTTGGGGGAAACCTCAGC (.((.((....)).)).)	31	-17.4
GTTGGTGGAAACACTGAC ((..(((....)))..))	34.8	-15.9
GTTGGTGGAAACGTCAAC ((((..(....)..))))	33.5	-16.1

Sequence	Tm [1] [°C]	folding enthalpy [2] [kcal/mol]
GTTGTACCGAAAGGTAAC (((..(((....))))))	47.4	-23.7
GTTGTACGAAAGTAAAC (((.(((....))))))	39.7	-21.9
GTTGTACGAAAGTAGAAC (((.(((....))).)))	44	-30.1
GTTGTATCGAAAGATAAC (((..(((....))))))	37.1	-27.3
GTTGTCGAAAGACAAAAC ((((((....)))..)))	36.9	-13.6
GTTGTCGAAAGACAAC ((((((....))))))	67.5	-27.7
GTTGTCGAAAGACATAAC ((((((....)))..)))	32.6	-13.3
GTTGTCGAAAGACTGAAC ((((((....)))..)))	30.7	-11.3
GTTGTCGGAAACAACAAC (((((.(....).)))))	40.2	-23.4
GTTGTCTCGAAAGAGAAC (((..(((....))))))	46.1	-22.2
GTTGTGACGAAAGTCAAC (((..(((....))))))	49.7	-21.6
GTTGTGTCGAAAGACAAC (((..(((....))))))	51.1	-24.9
GTTGTTGGAAACAATAGC (.(.(((....))).).)	31.2	-11.9
GTTGTTGGAAACAATGAC ((..(((....)))..))	38.5	-13.9
GTTTAACGAAAGTTTAAC (((.(((....))).)))	36.2	-23.4
GTTTAAGGAAACTTAAAC (((((((....)))))))	46.5	-40.6
GTTTACCGAAAGGTAAC (((.(((....))))))	44.2	-12.7
GTTTACGAAAGTAGAAC ((((((....))).)))	27.2	-11.3
GTTTACGGAAACGCAAAC ((((.((....)).))))	37.3	-27.7
GTTTACGGAAACGTAAGC (.(((((....))))).)	41.5	-22.4
GTTTAGAAATAAAC (((((....)))))	28.4	-9.32
GTTTCACGAAAGTGCAAC (((.(((....))).)))	41.1	-26.9

Source: the array DNA melting data of Ke et al. (doi:10.1101/2024.01.08.574731)
